{
  "source": "PubChem BioAssay AID504485",
  "about": "(Sanford-Burnham Center for Chemical Genomics, 2011)",
  "note": "The source made the active and inactive calls.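 How the source made its calls: active means mean IC50 at or below 20 µM; inactive means the rest.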",
  "data": [
    {"tested_on": "697 B-cell NF-kB luciferase, PMA/ionomycin, 16 h", "experiment": "stimulated NF-kB reporter signal decrease, 697 cells – cell-based, luminescence, B-cell NF-kB inhibitor project, SAR follow-up (AID 504485)", "in_short": "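System – human 697 B-cell line with NF-kB-driven luciferase reporter · Input – 15000 cells per well · Schedule – 1 h pretreatment, 16 h stimulation, 37 °C · Signal – SteadyGlo luminescence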", "values": [
      {"compound": "CCNC(=O)CCc1nc(-c2c(Cl)cccc2Cl)no1", "IC50": "> 79 µM (inactive)"},
      {"compound": "CCOc1ccc(-c2nc(CSCC(=O)N(C)C)c(C)o2)cc1", "IC50": "> 79 µM (inactive)"},
      {"compound": "Cc1ccc(-c2nc(CSCC(=O)NCc3ccco3)c(C)o2)cc1", "IC50": "> 79 µM (inactive)"},
      {"compound": "CCCCc1ccc(-c2noc(CCC(=O)NC3CC3)n2)cc1", "IC50": "0.21 µM"},
      {"compound": "CCc1ccc(-c2nc(CSCC(=O)NC3CC3)c(-c3ccccc3)o2)cc1", "IC50": "> 79 µM (inactive)"},
      {"compound": "CCNC(=O)CCc1nc(-c2cccc(F)c2)no1", "IC50": "> 79 µM (inactive)"},
      {"compound": "CCC(C)NC(=O)CCc1nc(-c2ccccc2)no1", "note": "(stereo not drawn)", "IC50": "> 79 µM (inactive)"},
      {"compound": "C#CCNC(=O)CSCc1nc(-c2ccc(OCC)cc2)oc1C", "IC50": "< 0.15 µM"},
      {"compound": "CCNC(=O)CCc1nc(-c2ccccc2Cl)no1", "IC50": "> 79 µM (inactive)"},
      {"compound": "Cc1oc(-c2ccc(C(F)(F)F)cc2)nc1CSCC(=O)NC1CC1", "IC50": "15.7 µM"},
      {"compound": "Cc1oc(-c2ccc(OC(F)(F)F)cc2)nc1CSCC(=O)NC1CC1", "IC50": "2.23 µM"},
      {"compound": "CC(C)(C)c1ccc(-c2noc(CCC(=O)NC3CCC3)n2)cc1", "IC50": "0.41 µM"},
      {"compound": "CNC(=O)CCc1nc(-c2ccccc2)no1", "IC50": "> 79 µM (inactive)"},
      {"compound": "CCN(CC)C(=O)CCc1nc(-c2ccc(C(C)(C)C)cc2)no1", "IC50": "58.4 µM (inactive)"},
      {"compound": "CCc1ccc(-c2noc(CCC(=O)NC(C)CC)n2)cc1", "note": "(stereo not drawn)", "IC50": "> 79 µM (inactive)"},
      {"compound": "CCCCc1ccc(-c2noc(CCC(=O)NCC)n2)cc1", "IC50": "0.22 µM"},
      {"compound": "CCOc1ccc(-c2nc(CSCC(=O)NCC3CC3)c(C)o2)cc1", "IC50": "1.32 µM"},
      {"compound": "CCCCc1ccc(-c2noc(CCC(=O)NC(C)CC)n2)cc1", "note": "(stereo not drawn)", "IC50": "0.67 µM"},
      {"compound": "CC(C)(C)NC(=O)CCc1nc(-c2ccccc2)no1", "IC50": "> 79 µM (inactive)"},
      {"compound": "CCCCOc1ccc(-c2nc(CSCC(=O)NCc3ccco3)c(C)o2)cc1", "IC50": "0.26 µM"},
      {"compound": "CCC(C)NC(=O)CCc1nc(-c2ccc(C(C)C)cc2)no1", "note": "(stereo not drawn)", "IC50": "7.96 µM"},
      {"compound": "CCNC(=O)CCc1nc(-c2ccc(C(C)C)cc2)no1", "IC50": "0.32 µM"},
      {"compound": "COC(=O)CCc1nc(-c2ccc(C(C)(C)C)cc2)no1", "IC50": "< 0.16 µM"},
      {"compound": "CCOc1cccc(-c2nc(CSCC(=O)NC3CC3)c(C)o2)c1", "IC50": "> 79 µM (inactive)"},
      {"compound": "CCCOc1ccc(-c2nc(CSCC(=O)NC3CC3)c(C)o2)cc1", "IC50": "< 0.15 µM"},
      {"compound": "O=C(O)CCc1nc(-c2ccccc2)no1", "IC50": "> 79 µM (inactive)"},
      {"compound": "CCNC(=O)CCc1nc(-c2ccc(CC)cc2)no1", "IC50": "> 79 µM (inactive)"},
      {"compound": "Cc1oc(-c2ccc(OC(F)(F)F)cc2)nc1CSCC(=O)O", "IC50": "0.24 µM"},
      {"compound": "COc1ccc(C(=O)Nc2ccc3[nH]c(-c4cccc(OC)c4)cc(=O)c3c2)cc1", "IC50": "> 79 µM (inactive)"},
      {"compound": "CN(C)C(=O)CCc1nc(-c2ccc(C(C)(C)C)cc2)no1", "IC50": "41.5 µM (inactive)"},
      {"compound": "CCNC(=O)CCc1nc(-c2ccccc2C)no1", "IC50": "> 79 µM (inactive)"},
      {"compound": "CCOc1ccc(-c2nc(CSCC(=O)NC(C)(C)C)c(C)o2)cc1", "IC50": "60.5 µM (inactive)"},
      {"compound": "CCc1ccc(-c2noc(CCC(=O)NC(C)(C)C)n2)cc1", "IC50": "> 79 µM (inactive)"},
      {"compound": "CCOc1ccc(-c2nc(CSCC(=O)NC3CC3)c(C)o2)cc1", "IC50": "0.19 µM"},
      {"compound": "CCCCc1ccc(-c2noc(CCC(=O)NC)n2)cc1", "IC50": "0.2 µM"},
      {"compound": "CC(C)(C)c1ccc(-c2noc(CCC(=O)NC3CC3)n2)cc1", "IC50": "0.06 µM"},
      {"compound": "CCCOc1ccc(-c2nc(CSCC(=O)NCc3ccco3)c(C)o2)cc1", "IC50": "0.17 µM"},
      {"compound": "CCNC(=O)CCc1nc(-c2cccc(C)c2)no1", "IC50": "> 79 µM (inactive)"},
      {"compound": "CC(C)c1ccc(-c2noc(CCC(=O)NC3CC3)n2)cc1", "IC50": "0.26 µM"},
      {"compound": "Cc1oc(-c2ccc(C(F)(F)F)cc2)nc1CSCC(=O)O", "IC50": "0.97 µM"},
      {"compound": "CCOc1ccc(-c2nc(CSCC(=O)NC3CCC3)c(C)o2)cc1", "IC50": "3.23 µM"},
      {"compound": "CCOc1ccc(-c2nc(CSCC(=O)NC)c(C)o2)cc1", "IC50": "0.33 µM"},
      {"compound": "Cc1oc(-c2ccccc2)nc1CSCC(=O)NCc1ccco1", "IC50": "> 79 µM (inactive)"},
      {"compound": "CCOc1ccc(-c2nc(CSCC(=O)NC3CC3)c(-c3ccccc3)o2)cc1", "IC50": "> 79 µM (inactive)"},
      {"compound": "CCNC(=O)CCc1nc(-c2cccc(OC)c2)no1", "IC50": "> 79 µM (inactive)"},
      {"compound": "CNC(=O)CCc1nc(-c2ccc(C(C)(C)C)cc2)no1", "IC50": "< 0.16 µM"},
      {"compound": "CCOc1ccc(-c2nc(CSCC(=O)N3CCOCC3)c(C)o2)cc1", "IC50": "> 79 µM (inactive)"},
      {"compound": "CC(C)Nc1ccc(C(CC(=O)O)NC(=O)c2ccccc2)cc1[N+](=O)[O-]", "note": "(stereo not drawn)", "IC50": "> 79 µM (inactive)"},
      {"compound": "CCOc1ccccc1-c1nc(CSCC(=O)O)c(C)o1", "IC50": "> 79 µM (inactive)"},
      {"compound": "Cc1ccc(-c2nc(CSCC(=O)NC3CC3)c(C)o2)cc1", "IC50": "16.2 µM"},
      {"compound": "COc1cccc(-c2cc(=O)c3cc(NC(=O)c4ccc(N(C)C)cc4)ccc3[nH]2)c1", "IC50": "> 79 µM (inactive)"},
      {"compound": "CC(C)(C)c1ccc(-c2noc(CCC(=O)O)n2)cc1", "IC50": "0.19 µM"},
      {"compound": "CCNC(=O)CCc1nc(-c2ccccc2)no1", "IC50": "> 79 µM (inactive)"},
      {"compound": "CCOc1ccc(-c2nc(CSCC(=O)O)c(C)o2)cc1", "IC50": "< 0.15 µM"},
      {"compound": "COc1ccc(-c2nc(CSCC(=O)NCc3ccco3)c(C)o2)cc1", "IC50": "29.5 µM (inactive)"},
      {"compound": "O=C(CCc1nc(-c2ccccc2)no1)NC1CC1", "IC50": "> 79 µM (inactive)"},
      {"compound": "CCNC(=O)CCc1nc(-c2ccc(OCC)cc2)no1", "IC50": "> 79 µM (inactive)"},
      {"compound": "CCCCOc1ccc(-c2nc(CSCC(=O)O)c(C)o2)cc1", "IC50": "0.18 µM"},
      {"compound": "CCCOc1ccc(-c2nc(CSCC(=O)O)c(C)o2)cc1", "IC50": "< 0.15 µM"},
      {"compound": "CCc1ccc(-c2nc(CSCC(=O)NCc3ccco3)c(C)o2)cc1", "IC50": "49.4 µM (inactive)"},
      {"compound": "CCOc1ccc(-c2noc(CCC(=O)O)n2)cc1", "IC50": "34 µM (inactive)"},
      {"compound": "CC(C)(C)c1ccc(-c2noc(CCC(N)=O)n2)cc1", "IC50": "< 0.16 µM"},
      {"compound": "CNC(=O)CCc1nc(-c2ccc(C(C)C)cc2)no1", "IC50": "0.21 µM"},
      {"compound": "CCc1ccc(-c2noc(CCC(=O)NC3CC3)n2)cc1", "IC50": "> 79 µM (inactive)"},
      {"compound": "COc1cccc(-c2cc(=O)c3cc(NC(=O)c4ccccc4)ccc3[nH]2)c1", "IC50": "> 79 µM (inactive)"},
      {"compound": "CC(C)c1ccc(-c2noc(CCC(=O)NC(C)(C)C)n2)cc1", "IC50": "26.9 µM (inactive)"},
      {"compound": "CCOC(=O)CC(NC(=O)c1ccc(Br)cc1)c1ccc(F)c([N+](=O)[O-])c1", "note": "(stereo not drawn)", "IC50": "36.8 µM (inactive)"},
      {"compound": "CCNC(=O)CCc1nc(-c2ccc(C(C)(C)C)cc2)no1", "IC50": "0.03 µM"},
      {"compound": "COc1ccc(-c2nc(CSCC(=O)NC3CC3)c(C)o2)cc1", "IC50": "29.2 µM (inactive)"},
      {"compound": "CCc1ccc(-c2noc(CCC(=O)NC)n2)cc1", "IC50": "> 79 µM (inactive)"},
      {"compound": "CCOc1ccc(-c2nc(CSCC(=O)NCc3ccco3)c(C)o2)cc1", "IC50": "0.21 µM"},
      {"compound": "CCC(C)NC(=O)CCc1nc(-c2ccc(C(C)(C)C)cc2)no1", "note": "(stereo not drawn)", "IC50": "0.49 µM"},
      {"compound": "CCCCc1ccc(-c2noc(CCC(=O)NC(C)(C)C)n2)cc1", "IC50": "2.31 µM"},
      {"compound": "Cc1oc(-c2ccccc2)nc1CSCC(=O)NC1CC1", "IC50": "> 79 µM (inactive)"},
      {"compound": "CCOc1ccc(-c2nc(CSCC(N)=O)c(C)o2)cc1", "IC50": "< 0.15 µM"},
      {"compound": "CCCCOc1ccc(-c2nc(CSCC(=O)NC3CC3)c(C)o2)cc1", "IC50": "0.24 µM"},
      {"compound": "CCc1ccc(-c2nc(CSCC(=O)NC3CC3)c(C)o2)cc1", "IC50": "0.48 µM"},
      {"compound": "CCOc1ccccc1-c1nc(CSCC(=O)NC2CC2)c(C)o1", "IC50": "> 79 µM (inactive)"}
    ]}
  ]
}
